{
  "source": "paper PMC4118675",
  "about": "(Chembiochem : a European journal of chemical biology, 2014)",
  "key": {"DUSP": {"tested_on": "DUSP", "conditions": "bacterially produced recombinant protein, no ERK; cited from earlier work"}, "[1]": {"tested_on": "Recombinant His-tagged Dusp6", "assay": "In vitro OMFP phosphatase assay, ERK2 induced activation of DUSP6", "assay_type": "biochemical", "conditions": "100 μM compound, with recombinant ERK2, OMFP substrate", "in_short": "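Recombinant His-tagged Dusp6 (250 ng), expressed in bacteria, was preincubated with 100 μM test compound. Recombinant ERK2 (210 ng) was added, then OMFP substrate (100 μM). Fluorescence (485/525 nm) was read every 10 min for 1 h at room temperature. Percent inhibition was taken at 10 min, within the linear range, from three independent experiments (mean ± SD). Vanadate was the positive control; one-way ANOVA with Tukey post hoc test.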"}, "FGF signaling": {"tested_on": "FGF signaling", "assay": "FGF reporter activation in Tg", "assay_type": "in vivo, zebrafish", "conditions": "for in vivo FGF hyperactivation activity (in words): Tg(dusp6:EGFP)pt6 embryos, SAR statement relative to 1", "in_short": "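Compound was added from 100X DMSO stocks (1% DMSO final). Time course was imaged hourly for 6 h; dose-response was read at 5 h. Embryos were anaesthetised with MS222 (40 μg/ml) and imaged at 4X (488/525 nm).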"}, "human c-Myc-DUSP1": {"target": "T1, human c-Myc-DUSP1 (Homo sapiens, UniProt P28562)", "T1 sequence (P28562 1-367)": "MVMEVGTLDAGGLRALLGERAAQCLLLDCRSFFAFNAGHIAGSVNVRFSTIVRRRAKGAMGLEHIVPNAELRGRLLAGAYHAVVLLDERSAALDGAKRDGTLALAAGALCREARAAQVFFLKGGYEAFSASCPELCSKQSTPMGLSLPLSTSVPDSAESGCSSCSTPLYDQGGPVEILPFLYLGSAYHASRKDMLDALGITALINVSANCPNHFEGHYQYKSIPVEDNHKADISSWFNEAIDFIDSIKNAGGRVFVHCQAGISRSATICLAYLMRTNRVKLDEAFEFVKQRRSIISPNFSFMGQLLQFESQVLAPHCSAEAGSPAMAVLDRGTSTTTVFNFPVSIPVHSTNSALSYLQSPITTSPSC", "assay": "Chemical complementation assay for DUSP1", "assay_type": "cell-based", "in_short": "(§1)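 Human c-Myc-tagged DUSP1 (in pcDNA3.1) or DUSP6 (in pSG5) transfected into HeLa cells, which were grown in DMEM with 10% FBS at 37 °C and 5% CO2. At 48 h, quadruplicate wells got a 15 min treatment with ten two-fold dilutions, then TPA (500 ng/ml) for 15 min. Cells were immunostained for pERK and c-Myc. IC50 came from a four-parameter logistic fit of KS values versus concentration.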"}, "human c-Myc-DUSP6": {"target": "T2, human c-Myc-DUSP6 (Homo sapiens, UniProt Q16828)", "T2 sequence (Q16828 1-381)": "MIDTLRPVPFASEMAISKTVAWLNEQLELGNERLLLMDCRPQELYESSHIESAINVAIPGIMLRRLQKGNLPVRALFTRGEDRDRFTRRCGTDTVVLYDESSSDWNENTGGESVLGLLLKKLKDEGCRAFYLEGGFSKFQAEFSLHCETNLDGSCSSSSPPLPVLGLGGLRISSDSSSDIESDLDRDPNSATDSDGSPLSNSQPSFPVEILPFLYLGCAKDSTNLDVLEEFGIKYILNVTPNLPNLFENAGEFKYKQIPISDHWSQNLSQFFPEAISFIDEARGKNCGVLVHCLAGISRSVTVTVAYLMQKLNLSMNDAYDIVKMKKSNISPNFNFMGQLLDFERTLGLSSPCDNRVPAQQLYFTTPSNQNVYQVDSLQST", "assay": "Chemical complementation assay for DUSP6", "assay_type": "cell-based", "in_short": "as §1"}, "zebrafish embryos": {"tested_on": "zebrafish embryos", "assay": "Hatching study in zebrafish embryos", "assay_type": "in vivo", "conditions": "6 hour exposure followed by washout; for embryos hatched (in words): exposure at their EC50 (1: 10 μM, 7: 5 μM)"}, "EA.hy926 cells": {"tested_on": "EA.hy926 cells", "assay": "Cytotoxicity in cultured EA.hy926 cells", "assay_type": "cell-based", "conditions": "six hours, concentrations up to 50 μM", "in_short": "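EA.hy926 endothelial hybridoma cells were kept in DMEM with 10% FBS and 2 mM glutamine, plated at 10,000/well and allowed to attach overnight. They were exposed for 6 h to five-point 1/3 dilution gradients, with phenylarsine oxide as positive control. Live cells were stained with propidium iodide (1 μg/ml) and Hoechst 33342 (10 μg/ml), then imaged. Scored per field: nuclei count, nuclear condensation, % PI-positive cells.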"}, "[2]": {"conditions": "HeLa chemical complementation assay"}},
  "note": "Entries after “also recorded” stand apart in the source; their conditions may differ.",
  "data": [
    {"smiles": "O=C1/C(=C/c2ccccc2)C(NC2CCCCC2)c2ccccc21", "note": "(stereo not shown) [Compound 1, (E)-2-benzylidene-3-(cyclohexylamino)-2,3-dihydro-1H-inden-1-one]", "values": [
      {"measurement": "antiphosphatase activity in traditional biochemical assay (in words)", "setting": "DUSP", "result": "lacked antiphosphatase activity"},
      {"measurement": "suppression of ERK-stimulated activation of DUSP6 (in words)", "setting": "[1]", "result": "significantly suppressed activation of DUSP6"},
      {"measurement": "time at which GFP expression reached a maximum", "setting": "FGF signaling; 20 μM, 24 hpf embryos, stable for an additional hour", "result": 5, "unit": "h"},
      {"measurement": "concentration of maximal FGF reporter activation", "setting": "FGF signaling; 5 hour time point, declined at higher concentrations", "result": 20, "unit": "µM"},
      {"measurement": "IC50", "setting": "human c-Myc-DUSP1", "result": "8 ± 0.6", "unit": "µM"},
      {"measurement": "IC50", "setting": "human c-Myc-DUSP6", "result": "13.3 ± 1.8", "unit": "µM"},
      {"measurement": "embryos hatched (in words)", "setting": "zebrafish embryos", "result": "no embryos hatched"}
    ]},
    {"smiles": "O=C1C(=Cc2ccccc2)C(Nc2ccccc2)c2ccccc21", "note": "(stereo not shown) [Compound 4]", "values": [
      {"measurement": "in vivo FGF hyperactivation activity (in words)", "setting": "FGF signaling", "result": "abolished activity"}
    ]},
    {"smiles": "O=C1/C(=C/c2ccccc2)C(N2CCOCC2)c2ccccc21", "note": "(stereo not shown) [Compound 7]", "values": [
      {"measurement": "suppression of ERK-stimulated activation of DUSP6 (in words)", "setting": "[1]", "result": "significantly suppressed activation of DUSP6"},
      {"measurement": "in vivo FGF hyperactivation activity (in words)", "setting": "FGF signaling", "result": "maximal activity"},
      {"measurement": "embryos hatched (in words)", "setting": "zebrafish embryos", "result": "no embryos hatched"}
    ]},
    {"smiles": "O=C1C(=Cc2ccc(Cl)cc2)C(NC2CCCCC2)c2ccccc21", "note": "(stereo not shown) [Compound 15]", "values": [
      {"measurement": "in vivo FGF hyperactivation activity (in words)", "setting": "FGF signaling", "result": "did not substantially change activity compared to 1"}
    ]},
    {"smiles": "O=C1C(=Cc2ccc(Cl)c(Cl)c2)C(NC2CCCCC2)c2ccccc21", "note": "(stereo not shown) [Compound 16]", "values": [
      {"measurement": "in vivo FGF hyperactivation activity (in words)", "setting": "FGF signaling", "result": "did not substantially change activity compared to 1"}
    ]},
    {"smiles": "O=C1/C(=C/c2ccccc2)C(NC2CCCCC2)c2cc(Br)ccc21", "note": "(stereo not shown) [Compound 19]", "values": [
      {"measurement": "cellular toxicity (in words)", "setting": "EA.hy926 cells", "result": "devoid of cellular toxicity"},
      {"measurement": "suppression of ERK-stimulated activation of DUSP6 (in words)", "setting": "[1]", "result": "significantly suppressed activation of DUSP6"},
      {"measurement": "in vivo FGF hyperactivation activity (in words)", "setting": "FGF signaling", "result": "tolerated"},
      {"measurement": "embryos hatched by 56 hpf", "setting": "zebrafish embryos; 20 μM (two times the EC50 for FGF activation)", "result": 100, "unit": "%"}
    ]},
    {"smiles": "COc1ccc(/C=C2/C(=O)c3ccccc3C2N2CCOCC2)cc1", "note": "(stereo not shown) [Compound 24]", "values": [
      {"measurement": "in vivo FGF hyperactivation activity (in words)", "setting": "FGF signaling", "result": "inactive; also recorded: abolished the activity"},
      {"measurement": "DUSP1 inhibition in mammalian cells (in words)", "setting": "human c-Myc-DUSP1; [2]", "result": "lacked antiphosphatase activity"},
      {"measurement": "DUSP6 inhibition in mammalian cells (in words)", "setting": "human c-Myc-DUSP6; [2]", "result": "lacked antiphosphatase activity"}
    ]},
    {"smiles": "OC1C(=Cc2ccccc2)C(NC2CCCCC2)c2ccccc21", "note": "(stereo not shown) [Compound 31, 2-benzylidene-3-cyclohexylaminoindan-1-ol]", "values": [
      {"measurement": "suppression of ERK-stimulated activation of DUSP6 (in words)", "setting": "[1]", "result": "insignificant"},
      {"measurement": "in vivo FGF hyperactivation activity (in words)", "setting": "FGF signaling", "result": "abolished activity"}
    ]}
  ]
}
